Calls of active or inactive are those of the source. No cut-off for these calls is given here.
Experiments:
[1] = tested on: HeLa; experiment: Binding affinity to N-Ras RNA QGRS (unknown origin) transfected in human HeLa cells assessed as increase in ADAM10 translation efficiency at 2.5 uM after 24 hrs by Renilla/firefly dual luciferase reporter assay; type: cell-based
Summary of the method: (§1)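 HeLa cells carrying luciferase reporter plasmids with the N-Ras, Bcl-2 or VEGF 5′-UTR quadruplex (or its mutant) treated with compound up to 2.5 μM for 24 h. Renilla/firefly luciferase activity then measured.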

[2] = tested on: HeLa; experiment: Toxicity against human HeLa cells assessed as effect on cell morphology at 0.5 to 2.5 uM after 24 hrs; type: cell-based
Summary of the method: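 HeLa cells inspected for cell number and morphology before the luciferase read-out, after reporter-plasmid transfection and 24 h exposure to 0, 0.5, 1 or 2.5 μM compound.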

[3] = tested on: HEK-APP; experiment: Binding affinity to ADAM10 A10-RNA QGRS (unknown origin) transfected in HEK-APP cells assessed as increase in ADAM10 protein expression at 0.75 uM after 48 hrs by Western blotting method; type: cell-based
Summary of the method: (§2)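 HEK-APP cells (DMEM, 10% FBS, 2 mM glutamine, 0.2 mg/mL G418) treated with 0, 0.5, 0.75, 1 or 1.5 μM compound for 48 h. Lysates in Tris/NaCl/EDTA/1% Triton buffer immunoblotted for ADAM10, APP and β-actin; conditioned medium blotted for sAPPα. Signal by densitometry, normalized to β-actin, relative to blank control; mean ± SD, three independent experiments.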

[4] = tested on: HeLa; experiment: Binding affinity to VEGF RNA QGRS (unknown origin) transfected in human HeLa cells assessed as increase in ADAM10 translation efficiency at 2.5 uM after 24 hrs by Renilla/firefly dual luciferase reporter assay; type: cell-based; summary of the method: as §1
[5] = target: T1, Disintegrin and metalloproteinase domain-containing protein 10 (Homo sapiens) (UniProt O14672); experiment: Activation of human recombinant ADAM10 assessed as increase in enzyme activity at 0.25 to 4 uM pre-incubated for 20 mins before fluorogenic alpha-secretase substrate addition and measured 1 hr post substrate addition by monochromator-based multimode microplate reader based method
T1 sequence (whole entry): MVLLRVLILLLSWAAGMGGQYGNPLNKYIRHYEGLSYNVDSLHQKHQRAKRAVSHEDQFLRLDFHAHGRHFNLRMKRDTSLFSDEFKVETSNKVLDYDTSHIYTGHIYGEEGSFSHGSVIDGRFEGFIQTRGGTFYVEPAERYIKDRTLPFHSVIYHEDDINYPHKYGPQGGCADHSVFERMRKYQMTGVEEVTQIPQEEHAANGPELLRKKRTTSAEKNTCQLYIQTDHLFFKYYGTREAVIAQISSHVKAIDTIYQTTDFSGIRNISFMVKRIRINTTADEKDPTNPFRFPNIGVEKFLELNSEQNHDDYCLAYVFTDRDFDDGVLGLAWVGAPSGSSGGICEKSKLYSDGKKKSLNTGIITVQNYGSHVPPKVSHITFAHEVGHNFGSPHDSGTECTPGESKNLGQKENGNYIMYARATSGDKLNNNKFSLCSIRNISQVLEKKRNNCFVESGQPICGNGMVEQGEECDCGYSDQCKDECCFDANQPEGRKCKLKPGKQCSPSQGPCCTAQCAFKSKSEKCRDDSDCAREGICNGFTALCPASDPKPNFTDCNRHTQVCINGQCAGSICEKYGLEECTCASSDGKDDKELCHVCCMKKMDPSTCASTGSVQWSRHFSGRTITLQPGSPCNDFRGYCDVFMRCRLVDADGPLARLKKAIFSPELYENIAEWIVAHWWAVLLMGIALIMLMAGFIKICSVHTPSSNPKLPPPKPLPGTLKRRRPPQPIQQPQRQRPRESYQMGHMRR
Summary of the method: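 Recombinant human ADAM10 (50 ng total protein per sample) preincubated 20 min with 0, 0.25, 0.5, 1, 2, 4 μM compound. Then 2× reaction buffer added (50 μM Tris, 4 μM ZnCl2, 0.01% Brij-35, pH 9.0) with 20 μM fluorogenic α-secretase substrate. Incubated 1 h at 37 °C in the dark; fluorescence read at ex 340/em 490 nm.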

[6] = Binding affinity to ADAM10 A10-RNA QGRS (unknown origin) by microscale thermophoresis method
[7] = tested on: HeLa; experiment: Binding affinity to ADAM10 5'-UTR mutant RNA QGRS (unknown origin) transfected in human HeLa cells assessed as increase in ADAM10 translation efficiency at 0.5 uM after 24 hrs by Renilla/firefly dual luciferase reporter assay; type: cell-based
Summary of the method: (§3)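 HeLa cells transfected with 0.8 μg 5′UTR-Wt or 5′UTR-Mut dual-luciferase plasmid. After 12 h, incubated 24 h with 0, 0.5, 1 or 2.5 μM compound. Renilla luciferase normalized to firefly and expressed relative to the ligand-free control; mean ± SD of three independent experiments, each in triplicate.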

[8] = tested on: HEK-APP; experiment: Binding affinity to ADAM10 A10-RNA QGRS (unknown origin) transfected in HEK-APP cells assessed as increase in ADAM10 protein expression at 1.5 uM after 48 hrs by Western blotting method; type: cell-based; summary of the method: as §2
[9] = tested on: HeLa; experiment: Binding affinity to ADAM10 5'-UTR RNA QGRS (unknown origin) transfected in human HeLa cells assessed as increase in ADAM10 translation efficiency at 1 uM after 24 hrs by Renilla/firefly dual luciferase reporter assay; type: cell-based; summary of the method: as §3
[10] = tested on: HeLa; experiment: Binding affinity to ADAM10 5'-UTR mutant RNA QGRS (unknown origin) transfected in human HeLa cells assessed as increase in ADAM10 translation efficiency at 1 uM after 24 hrs by Renilla/firefly dual luciferase reporter assay; type: cell-based; summary of the method: as §3
[11] = tested on: HEK293; experiment: Reduction in Abeta40 protein production in APP expressing HEK cells at 0.75 uM after 48 hrs by ELISA method; type: functional, Homo sapiens; parameters: scale not given: the % may be the effect or the level left
Summary of the method: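 HEK-APP cells treated 48 h with increasing compound concentrations (0.75, 1, 1.5 μM). Secreted Aβ40 in equal amounts of conditioned medium quantified by sandwich ELISA. Values expressed relative to blank control; mean ± SD of three independent experiments.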

[12] = tested on: HeLa; experiment: Binding affinity to ADAM10 A10-RNA QGRS (unknown origin) transfected in human HeLa cells assessed as increase in ADAM10 translation efficiency at 2.5 uM after 24 hrs by Renilla/firefly dual luciferase reporter assay; type: cell-based
Summary of the method: (§4)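 HeLa cells transfected with 0.8 μg A10-Wt, A10-Mut or A10-Del plasmid (G-quadruplex motif upstream of Renilla in psiCHECK-2). Screening: 24 h at a single 2 μM concentration. Follow-up: plasmid for 12 h, then 0, 0.5, 1 or 2.5 μM for 24 h. Renilla normalized to firefly, relative to untreated control; mean ± SD of three independent measurements.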

[13] = tested on: HeLa; experiment: Binding affinity to ADAM10 5'-UTR mutant RNA QGRS (unknown origin) transfected in human HeLa cells assessed as increase in luciferase mRNA expression at 0.5 to 2.5 uM after 24 hrs by RT-PCR method; type: cell-based
[14] = tested on: HeLa; experiment: Binding affinity to ADAM10 A10-RNA QGRS (unknown origin) transfected in human HeLa cells assessed as increase in ADAM10 translation efficiency at 2 uM after 24 hrs by Renilla/firefly dual luciferase reporter assay; type: cell-based; summary of the method: as §4

In the case of `CCn1c2ccccc2c2cc(/C=C/c3cc(N4CCN(C)CC4)c4ccccc4[n+]3C)ccc21.[I-]`, the Activity [1] is reported as 20%, the Activity [2] is reported as “Non-toxic” and the Activity [3] is reported as 55.1%. For the same molecule, the Activity [4] was “inactive”, the Activity [5] was “Active” and the Kd [6] was 4.9 µM. The Activity [7] was “inactive”, the Activity [8] was 92.9% and the Activity [9] was 22.5%. The Activity [10] was “inactive”, the Activity [11] was 7.7% and the Activity [12] was 87.3%. For the same molecule, the Activity [13] was “inactive” and the Activity [14] was 138%.
